SENP1 FRET inh: blocks the human SENP1 SUMO protease catalytic domain; Q9P0U3; recombinant SENP1 catalytic domain, CyPet-SUMO1-YPet FRET cleavage; inhibition, % at 10 µM; actives 0.21% (n = 360,000); AID 624204;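 active = inhibition at least 30% at 10 µM, raw YFP signal under a set limit, fluorescence ratio 0.5 to 1.5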;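 note: 0% = enzyme with DMSO and 100% = no enzyme wells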
Target sequence (Q9P0U3 419-644 limits assumed): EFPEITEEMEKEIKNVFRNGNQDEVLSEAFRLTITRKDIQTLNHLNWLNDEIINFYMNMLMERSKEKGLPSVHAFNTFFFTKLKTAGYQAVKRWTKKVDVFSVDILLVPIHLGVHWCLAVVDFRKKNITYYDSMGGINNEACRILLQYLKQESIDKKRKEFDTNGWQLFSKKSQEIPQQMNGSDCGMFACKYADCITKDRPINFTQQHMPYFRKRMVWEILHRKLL
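Material: hSENP1 catalytic domain, recombinant; medium: Tris pH 8 with BME, BSA, NP40 and catalase; compound: single concentration of 10 µM compound, 0.5% DMSO final; technique: FRET read of cyan and yellow fluorescence; timing: 50 min enzyme reaction, room temperature, light-protected; reagent: SFCypet-SUMO1-SFYpet substrate at 25 nM; control set: no-enzyme low, enzyme-DMSO high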
ADAM10 inh: inhibitors of human ADAM10; AID 720582; recombinant ADAM10, EDANS/DABCYL FRET peptide cleavage, 3 h; O14672; actives 0.62% (n = 370,000); inhibition, % at 7 µM;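 active = inhibition above a per-campaign cutoff equal to the mean of compounds falling between control-based bounds plus 3 SD, cut at about 20% in these data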;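 note: 0% = DMSO wells while the 100% control is not disclosed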
FAS-TE inh: blocks the thioesterase domain of human fatty acid synthase; P49327; recombinant FAS-TE, OMFH fluorogenic substrate, fluorescence endpoint; inhibition, % at 15 µM; actives 0.67% (n = 360,000); AID 602261;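 active = compounds whose normalised, plate-corrected inhibition of enzyme fluorescence in the single-dose primary screen is 50% or more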;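 note: 0% = DMSO with enzyme and 100% = substrate without enzyme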
ADAM17 inh: inhibits human ADAM17. P78536. recombinant ADAM17, EDANS/DABCYL FRET peptide cleavage. inhibition, % at 6.95 µM. actives 0.83% (n = 370,000). AID 720648;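 active = inhibition above the mean of compounds lying between control limits plus 3 SD, set per campaign, cut at about 8.5% in these data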;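 note: 0% = DMSO-only wells as the low control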
FAS-TE conf: FAS thioesterase (human) inhibition, confirmation | shares compounds with FAS-TE inh | recombinant FAS-TE, OMFH fluorogenic substrate, fluorescence | inhibition, % at 15 µM | actives 45% (n = 2,300);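 active = compounds inhibiting the enzyme by at least 50% at 15 µM in any one of the replicates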;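 note: 0% = enzyme with DMSO only and 100% = wells lacking enzyme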
* hit, by the source's call. In the library only some 1.9% were active in any assay of this set; here they are far more common.

`Cc1ccc2nc(NC(=O)CNS(=O)(=O)c3ccc(Br)s3)sc2c1` gave SENP1 FRET inh -2.4, ADAM10 inh -19.2, FAS-TE inh 15.0 and ADAM17 inh -7.8.
`COC(=O)c1ccc(CSc2nc(C(F)F)cc(C)c2C#N)o1` gave SENP1 FRET inh -0.6, ADAM10 inh -2.0, FAS-TE inh 53.0*, ADAM17 inh 1.5 and FAS-TE conf 42.8*.
Screening COc1ccccc1N1CCN(C(=O)CCCn2c(=S)[nH]c3ccccc3c2=O)CC1 returned SENP1 FRET inh -0.4, ADAM10 inh -7.7, FAS-TE inh 52.6*, ADAM17 inh -1.9 and FAS-TE conf 19.8.
Cc1ccc([C@H]2C(C(=O)O)=CC[C@@H](c3ccc(C(C)C)cc3)N2S(=O)(=O)c2ccc(C)cc2)cc1 was read as SENP1 FRET inh 0.3, ADAM10 inh 15.3, FAS-TE inh 5.4 and ADAM17 inh 3.3.
For CCOC(=O)[C@H]1[C@H]2COc3ccc(C)cc3[C@@H]2N2C(=O)CN(Cc3ccc(Cl)cc3)C(=O)[C@@]12C the results were SENP1 FRET inh -4.8, ADAM10 inh -10.7, FAS-TE inh 36.7 and ADAM17 inh -2.6.
`CN(C)S(=O)(=O)c1cccc(NC(=O)c2cc([N+](=O)[O-])ccc2N2CCCCC2)c1` gave SENP1 FRET inh -5.3, ADAM10 inh -3.9, FAS-TE inh 58.6*, ADAM17 inh 2.6 and FAS-TE conf 55.5*.
Screening CC(C)(C)OC(=O)N1CCC(N[C@@H](Cc2c[nH]c3ccccc23)C(=O)NCC(c2ccccc2)c2ccccc2)(C(=O)NC2CCCCC2)CC1 returned ADAM10 inh 14.3 and ADAM17 inh 6.2.
O=C(CCN1C(=O)/C(=C/c2ccccc2Cl)SC1=S)Nc1ccccn1 was read as SENP1 FRET inh 1.6, ADAM10 inh 2.4, FAS-TE inh 64.7*, ADAM17 inh 1.9 and FAS-TE conf 58.5*.
Screening Cn1c(-c2ccc(F)cc2)cnc1NCc1cccc([N+](=O)[O-])c1 returned SENP1 FRET inh -1.9, ADAM10 inh 0.5, FAS-TE inh 76.3*, ADAM17 inh -1.3 and FAS-TE conf 78.3*.
For CN(CC(=O)Nc1ccc(S(=O)(=O)N(C)C)cc1)Cc1ccc(C(F)(F)F)cc1 the results were SENP1 FRET inh -1.3, ADAM10 inh 7.6, FAS-TE inh 52.6*, ADAM17 inh -0.2 and FAS-TE conf 40.0.
CC1(C)Oc2ccc(C(=O)N3CCCC3)cc2NC1=O was read as ADAM10 inh 1.6 and ADAM17 inh -1.8.
`COC(=O)[C@]12C[C@H](CC(=O)NCc3ccc(OC)c(OC)c3)C(=O)N(Cc3cccc4ccccc34)C1=C[C@H](COCc1ccccc1)O[C@@H]2C` gave ADAM10 inh 8.4 and ADAM17 inh 4.3.
For COc1ccc(Cl)cc1Cn1c(C)c(C(=O)N(C)Cc2ccc(F)cc2)sc1=O the results were SENP1 FRET inh -2.7, ADAM10 inh 7.6, FAS-TE inh 11.1 and ADAM17 inh 1.8.
Cc1ccc(NC(=S)NC(CO)C(O)c2ccc([N+](=O)[O-])cc2)cc1 (configuration not stated) was read as SENP1 FRET inh 1.5, ADAM10 inh 3.4, FAS-TE inh 18.1 and ADAM17 inh 0.9.
For O=C(COC(=O)c1cc([N+](=O)[O-])ccc1N1CCOCC1)c1ccccc1 the results were SENP1 FRET inh 2.0, ADAM10 inh 2.6, FAS-TE inh 62.8*, ADAM17 inh 1.9 and FAS-TE conf 70.7*.
`CCOC(=O)C1=CC[C@H]2c3c(c4ccccc4n3C)C(=O)C1N2C(=O)OC(C)(C)C` gave SENP1 FRET inh -1.1, ADAM10 inh -0.7, FAS-TE inh 63.1*, ADAM17 inh -2.6 and FAS-TE conf 46.1*.
COc1ccc(NC(=O)C2Cc3c(-c4cccc(F)c4)ccnc3O2)cc1 (configuration not stated) was read as SENP1 FRET inh 1.5, ADAM10 inh 1.6, FAS-TE inh 18.0 and ADAM17 inh -2.9.
Screening CC(C)c1ccc(NC(=O)c2cc([N+](=O)[O-])ccc2N2CCOCC2)cc1 returned SENP1 FRET inh -0.7, ADAM10 inh 1.6, FAS-TE inh 73.5*, ADAM17 inh 3.7 and FAS-TE conf 23.7.
Screening Cc1[nH]n(-c2ccc(Cl)cc2)c(=O)c1C=Nc1ccc(S(=O)(=O)N2CCOCC2)cc1 returned SENP1 FRET inh 0.7, ADAM10 inh 14.0, FAS-TE inh 63.2*, ADAM17 inh 4.5 and FAS-TE conf 16.1.
Screening O=C(CN1CCN(S(=O)(=O)c2ccccc2)CC1)Nc1ccc(Cl)c([N+](=O)[O-])c1 returned SENP1 FRET inh 0.5, ADAM10 inh 1.9, FAS-TE inh 77.8*, ADAM17 inh 1.8 and FAS-TE conf 18.3.
Screening C/C(=N\NC(=S)NCc1ccccc1)c1ccc(Br)cc1 returned SENP1 FRET inh 1.9, ADAM10 inh 6.7, FAS-TE inh 35.2 and ADAM17 inh 2.6.
CCOC(=O)CC[C@H]1CC[C@]2(CCCN(S(=O)(=O)C3CCCCC3)C2)O1 was read as ADAM10 inh 1.7 and ADAM17 inh 0.6.
Screening COc1ccc(OC)c(NC(=O)[C@H]2CC=CC[C@H]2C(=O)O)c1 returned SENP1 FRET inh 1.0, ADAM10 inh 11.4, FAS-TE inh -6.0 and ADAM17 inh 0.9.
COc1ccc(NC(=O)Nc2cccc3c2O[C@H](CN(C)C(=O)Nc2ccccc2)[C@@H](C)CN([C@H](C)CO)C3=O)cc1 was read as SENP1 FRET inh 1.0, ADAM10 inh 1.5, FAS-TE inh 48.5 and ADAM17 inh -0.6.
Screening Cc1ccc(NC(=O)c2cc(S(=O)(=O)N(C)C)ccc2N2CCCC2)cc1F returned SENP1 FRET inh 1.8, ADAM10 inh 4.4, FAS-TE inh 50.7*, ADAM17 inh 0.4 and FAS-TE conf 58.0*.
For CCOc1ccc(-n2c(SCC(=O)Nc3ccc(S(=O)(=O)Nc4nccs4)cc3)nnc2-c2ccco2)cc1 the results were ADAM10 inh 4.2 and ADAM17 inh 4.4.
For CC1(C)CC(=O)C=C(c2ccc(COC(=O)Cc3ccccc3)cc2)C1=O the results were SENP1 FRET inh -0.7, ADAM10 inh 4.9, FAS-TE inh 73.4*, ADAM17 inh -1.6 and FAS-TE conf 18.7.
`COC(=O)[C@]1(Cc2ccccc2)N[C@H](c2ccc(-c3ccc(Cl)c(Cl)c3)cc2)[C@@H]2C(=O)N(C)C(=O)[C@@H]21` gave SENP1 FRET inh -2.9, ADAM10 inh -3.5, FAS-TE inh 89.8*, ADAM17 inh -4.1 and FAS-TE conf 21.7.
Screening Cc1ccccc1CS(=O)(=O)c1ncc(Cl)c(C(=O)Nc2ccc(F)cc2)n1 returned SENP1 FRET inh 1.3, ADAM10 inh -0.8, FAS-TE inh 50.2*, ADAM17 inh -3.3 and FAS-TE conf 29.1.
COC(=O)[C@]12C[C@H](CC(=O)NCCCN3CCCC3=O)C(=O)N(CCc3ccc(OC)c(OC)c3)C1=C[C@H](C(C)(C)C)O[C@@H]2C was read as ADAM10 inh 1.0 and ADAM17 inh 1.7.

Compound activity as filed in PubChem.
